Shown are actives, neighbours in structure and some others; about 4.3% of the full set was active somewhere.
GalR3 antagonist – human GalR3 antagonism | O60755 | HEK293 GalR3-CNG cAMP membrane potential fluorescence; galR3 body fused to GalR1 C-terminus | inhibition, % at 3 µM | hit rate 0.44% among 360,000;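 active means inhibition above the screen-wide average plus 3 SD, cut at about 13% in these data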;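 further: forskolin and galanin both at EC90 stimulate the cells; cAMP rise reported by CNG channel membrane potential dye signal; 0% = forskolin plus galanin with DMSO and 100% = forskolin alone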
TAAR1 antagonist – human TAAR1 antagonism. Q96RJ0. CHO RD-HGA16 TAAR1, Fluo-8 calcium fluorescence, antagonist. inhibition, % at 3 µM. hit rate 1.5% among 360,000. AID 624466;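 active means inhibition above a per-plate cutoff, the mean inhibition of test compounds on that plate plus 3 SD, cut at about 49% in these data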;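 further: 0% = DMSO plus EC80 beta-PEA response and 100% = DMSO alone without agonist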
Target sequence (Q96RJ0 whole entry, looked up): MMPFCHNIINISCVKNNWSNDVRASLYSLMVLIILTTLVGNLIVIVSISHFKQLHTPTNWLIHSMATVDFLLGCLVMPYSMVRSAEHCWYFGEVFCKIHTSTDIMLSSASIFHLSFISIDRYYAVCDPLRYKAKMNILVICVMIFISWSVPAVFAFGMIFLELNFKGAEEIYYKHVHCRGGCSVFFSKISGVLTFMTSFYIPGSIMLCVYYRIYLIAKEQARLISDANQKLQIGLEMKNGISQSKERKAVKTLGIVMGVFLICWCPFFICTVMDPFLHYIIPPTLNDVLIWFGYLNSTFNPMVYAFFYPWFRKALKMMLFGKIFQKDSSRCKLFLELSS
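Test system: RD-HGA16 CHO cells with stable hTAAR1 and Gα16 / Probe or stimulus: EC80 β-phenethylamine stimulus / Times: seeding 17-24 h prior, 75-min 37 °C, 30-min RT dye loading / Detection: Fluo-8 calcium-sensitive fluorescence / Read-out basis: % inhibition scaled between DMSO and EC80 PEA controls / Repeats: singlicate, one well per test compound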
TAAR1 ag – agonists of human TAAR1. Q96RJ0. CHO RD-HGA16 TAAR1, Fluo-8 calcium fluorescence; vehicle wells 0%, saturating PEA agonist 100%. activation, % at 3 µM. hit rate 0.99% among 360,000. AID 624467;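 active means activation above the mean activation of all test compounds in the run plus 3 SD, cut at about 38% in these data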
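Assay system: CHO-derived RD-HGA16 cells with stable Gα16 and human TAAR1; timing: 17-24 h seeding, 75 min 37 °C dye, 30 min RT; read-out: % activation from peak over basal fluorescence ratio, DMSO-to-PEA scaled; measured by: kinetic Fluo-8 calcium fluorescence; benchmarks: low control DMSO, high control PEA (EC100); doses: 3 µM single concentration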
OX1R antag-1 – human HCRTR1 antagonism. O43613. CHO/OX1R cells, Fluo-8 calcium fluorescence, orexin A. inhibition, % at 5 µM. hit rate 0.43% among 330,000;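 active means inhibition above its plate's threshold, mean inhibition of all tested compounds on the plate plus 3 SD, cut at about 37% in these data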;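 further: 0% = orexin A challenge wells and 100% = SB-334867-A antagonist wells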
Target sequence (O43613 whole entry, looked up): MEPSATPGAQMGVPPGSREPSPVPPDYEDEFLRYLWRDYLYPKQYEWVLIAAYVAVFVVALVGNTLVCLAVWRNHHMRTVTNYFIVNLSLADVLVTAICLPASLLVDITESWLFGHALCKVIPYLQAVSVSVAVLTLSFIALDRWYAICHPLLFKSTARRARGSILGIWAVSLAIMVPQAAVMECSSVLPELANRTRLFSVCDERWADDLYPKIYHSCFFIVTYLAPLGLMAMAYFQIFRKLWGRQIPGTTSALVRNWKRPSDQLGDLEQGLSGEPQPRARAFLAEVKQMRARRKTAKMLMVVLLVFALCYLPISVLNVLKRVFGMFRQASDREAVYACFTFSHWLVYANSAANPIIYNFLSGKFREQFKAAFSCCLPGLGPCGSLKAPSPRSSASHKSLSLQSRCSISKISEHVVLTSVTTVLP
OX1R antag-2 – blocks the human orexin 1 receptor; inhibition, % at 6.6 µM; hit rate 1.8% among 330,000; OX1R-expressing cells, FRET antagonist read-out; O43613; AID 485270; in the data active means inhibition mostly above about 38%, no sharp cut-off; inactive means mostly below about 40%;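 further: 0% = agonist challenge alone and 100% = reference antagonist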
CHO parental Ca – signal in parental CHO cells, OX1R antagonist counter-screen; parental CHO-K1, ATP-induced calcium, Fluo-8 fluorescence; inhibition, % at 5.6 µM; hit rate 0.63% among 330,000;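 active means inhibition above that plate's mean sample inhibition plus 3 SD, cut at about 26% in these data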;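 further: 0% = ATP-challenged DMSO wells and 100% = DMSO wells without ATP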
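Material – parental CHO cells · Reagent – ATP stimulus · Compound – single nominal dose of 5.6 µM per compound · Detection – Fluo-8 fluorescence · Read-out basis – percent inhibition of calcium signal · Controls – ATP-challenged DMSO wells low, unchallenged DMSO wells high · Repeats – no replicates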
nonsel antag count – counter-screen for TAAR1 antagonists: nonselective antagonists | hit rate 77% among 2,400 | inhibition, % at 3 µM | shares compounds with TAAR1 antagonist | counterscreen cell line, calcium fluorescence, antagonist mode; in the data active means inhibition above about 22%;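 further: CHO-Ga16 host cells stimulated with ATP at an EC80 level; 0% = agonist EC80 plus vehicle and 100% = vehicle without agonist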
TAAR1 ant conf – human TAAR1 antagonism, confirmed; shares compounds with TAAR1 antagonist; hit rate 40% among 2,400; TAAR1-expressing cells, fluorescence antagonist read-out; inhibition, % at 3 µM; AID 651785; in the data active means inhibition above about 49%;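 further: CHO-Ga16 host cells challenged with agonist PEA near its EC80; 0% = agonist at EC80 plus vehicle and 100% = vehicle with no agonist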
Ga16 nonsel ag – nonselective Ga16 agonist in TAAR1 antagonist counter-screen. shares compounds with TAAR1 antagonist. Ga16-expressing cells, calcium fluorescence, agonist counterscreen. activation, % at 3 µM. hit rate 18% among 2,400; in the data active means activation above about 12%;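 further: 0% = vehicle wells and 100% = saturating stimulus response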
TAAR1 ag count – counter-screen for human TAAR1 antagonists: TAAR1 agonists | shares compounds with TAAR1 antagonist | hTAAR1 cell line, fluorescence activation, agonist mode | activation, % at 3 µM | hit rate 2% among 2,400; in the data active means activation above about 37%;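 further: CHO cells stably expressing TAAR1 with calcium dye readout; 0% = DMSO vehicle and 100% = full agonist response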
An asterisk follows results filed as active.

How did Cc1ccc(-c2[nH]c3ccccc3c2C(C[N+](=O)[O-])c2ccco2)cc1 (configuration not stated) do in these assays?
GalR3 antagonist: -7.9; TAAR1 antagonist: 63.4*; TAAR1 ag: 14.9; OX1R antag-1: -1.3; OX1R antag-2: 15.6; CHO parental Ca: -9.8; nonsel antag count: 2.3; TAAR1 ant conf: 23.7; Ga16 nonsel ag: 2.7; TAAR1 ag count: 0.7

Results for Fc1cccc(CSc2nnc3c(n2)[nH]c2ccccc23)c1 ?
GalR3 antagonist: 2.3; TAAR1 antagonist: 4.4; TAAR1 ag: -0.4; OX1R antag-1: -14.0; OX1R antag-2: 10.6; CHO parental Ca: -7.5

What do the screens show for `C=CCOc1ccc(/C=C/C(=O)OCC(=O)NCc2cccs2)cc1`?
GalR3 antagonist: -2.3; TAAR1 antagonist: 52.5*; TAAR1 ag: 22.3; OX1R antag-1: -20.1; OX1R antag-2: 9.9; CHO parental Ca: -10.0; nonsel antag count: 29.3*; TAAR1 ant conf: 40.5; Ga16 nonsel ag: 9.4; TAAR1 ag count: 23.8

What do the screens show for `COc1cccc(-c2cc(CNC(=O)[C@H]3O[C@@H](n4cnc5c(N)ncnc54)[C@H](O)[C@@H]3O)no2)c1`?
GalR3 antagonist: -4.8; TAAR1 antagonist: -22.0; TAAR1 ag: 0.8

What do the screens show for `O=C1C(=Cc2cccs2)C(=O)c2ccccc21`?
GalR3 antagonist: -6.1; TAAR1 antagonist: 104.0*; TAAR1 ag: -2.5; OX1R antag-1: -19.6; OX1R antag-2: 17.8; CHO parental Ca: -9.0; nonsel antag count: 4.1; TAAR1 ant conf: 0.4; Ga16 nonsel ag: -0.5; TAAR1 ag count: 4.3

Results for Cn1c(N)c(C(=O)COC(=O)C2(c3cccc(F)c3)CCCC2)c(=O)n(C)c1=O ?
GalR3 antagonist: -1.9; TAAR1 antagonist: 63.2*; TAAR1 ag: 15.8; OX1R antag-1: -5.0; OX1R antag-2: 13.1; CHO parental Ca: -6.9; nonsel antag count: 31.9*; TAAR1 ant conf: 50.6*; Ga16 nonsel ag: 7.6; TAAR1 ag count: 13.2

Results for O=C(CNC(=O)c1[nH]cnc1C(=O)NC(c1ccccc1)c1ccccc1)OCc1ccccc1 ?
GalR3 antagonist: -3.3; TAAR1 antagonist: 67.8*; TAAR1 ag: 10.2; OX1R antag-1: -23.4; OX1R antag-2: 5.2; CHO parental Ca: -23.1; nonsel antag count: 25.8*; TAAR1 ant conf: 42.1; Ga16 nonsel ag: 3.5; TAAR1 ag count: 1.0

Results for COC(=O)c1c(-c2ccc(F)cc2)csc1NC(=O)c1ccco1 ?
GalR3 antagonist: -4.5; TAAR1 antagonist: 57.7*; TAAR1 ag: -0.5; OX1R antag-1: -51.0; OX1R antag-2: 2.6; CHO parental Ca: -5.2; nonsel antag count: 4.4; TAAR1 ant conf: 25.2; Ga16 nonsel ag: 2.2; TAAR1 ag count: 5.8

How did O=C(c1ccc2ccccc2c1)N1CCN(c2ccc([N+](=O)[O-])c(N3CCOCC3)c2)CC1 do in these assays?
GalR3 antagonist: -3.6; TAAR1 antagonist: 28.0; TAAR1 ag: 3.4; OX1R antag-1: -41.0; OX1R antag-2: 43.4; CHO parental Ca: -14.1

Results for C#CCN(Cc1ccco1)C(=O)c1nnc2c3ccccc3n(S(=O)(=O)c3ccccc3)c2n1 ?
GalR3 antagonist: -8.2; TAAR1 antagonist: -14.2; TAAR1 ag: -0.3

What do the screens show for `CCCN(CCC)Cc1cc(=O)oc2cc(C)c(C)cc12`?
GalR3 antagonist: -8.4; TAAR1 antagonist: 13.4; TAAR1 ag: -1.2

How did O=C(c1cc(-c2ccccc2Cl)nc2ccccc12)N1CCN(c2ccccc2O)CC1 do in these assays?
GalR3 antagonist: 2.8; TAAR1 antagonist: 59.3*; TAAR1 ag: 13.9; OX1R antag-1: -14.5; OX1R antag-2: 7.5; CHO parental Ca: -16.4; nonsel antag count: 22.2*; TAAR1 ant conf: 36.5; Ga16 nonsel ag: 7.2; TAAR1 ag count: 5.6

Results for Cc1ccc2nc(-c3ccc(NC(=O)CSc4nc(N)cc(=O)[nH]4)cc3)sc2c1 ?
GalR3 antagonist: 2.3; TAAR1 antagonist: 103.3*; TAAR1 ag: -0.1; OX1R antag-1: 12.0; OX1R antag-2: 12.4; CHO parental Ca: -1.1; nonsel antag count: 11.4; TAAR1 ant conf: -0.1; Ga16 nonsel ag: 2.1; TAAR1 ag count: 3.2

How did COc1ccc(-c2cc(C(=O)N3CCN(c4ccccc4)CC3)c3ccccc3n2)cc1 do in these assays?
GalR3 antagonist: -4.0; TAAR1 antagonist: 48.1; TAAR1 ag: 11.5; OX1R antag-1: -41.8; OX1R antag-2: 15.8; CHO parental Ca: -8.6

What do the screens show for `CC(C)(C)OC(=O)CNC(=O)c1[nH]cnc1C(=O)NCC(=O)OCc1ccccc1`?
GalR3 antagonist: 0.2; TAAR1 antagonist: 69.5*; TAAR1 ag: 19.0; OX1R antag-1: -23.6; OX1R antag-2: 30.8; CHO parental Ca: -14.1; nonsel antag count: 31.4*; TAAR1 ant conf: 56.1*; Ga16 nonsel ag: 11.2; TAAR1 ag count: 14.2

What do the screens show for `CCc1nc(SCC(=O)NCCc2ccccc2)n[nH]1`?
GalR3 antagonist: -1.9; TAAR1 antagonist: 74.9*; TAAR1 ag: 32.8; OX1R antag-1: -4.2; OX1R antag-2: 8.1; CHO parental Ca: -9.8; nonsel antag count: -2.2; TAAR1 ant conf: 70.3*; Ga16 nonsel ag: 0.2; TAAR1 ag count: 49.2*

How did O=C(CCCC(=O)NN=Cc1ccccc1Cl)NN=Cc1ccccc1Cl do in these assays?
GalR3 antagonist: -3.5; TAAR1 antagonist: 50.9*; TAAR1 ag: 0.9; nonsel antag count: 20.0; TAAR1 ant conf: 26.7; Ga16 nonsel ag: 0.9; TAAR1 ag count: 1.2

What do the screens show for `CC1=C(C(=O)N(C)C)CC(CC(=O)NC2CCCCC2)C(=O)N1CCC1=CCCCC1` (configuration not stated)?
GalR3 antagonist: -6.8; TAAR1 antagonist: -22.0; TAAR1 ag: -0.7

Results for COc1ccccc1NC(=S)NCc1ccco1 ?
GalR3 antagonist: -5.2; TAAR1 antagonist: 0.3; TAAR1 ag: 3.5; OX1R antag-1: -8.6; OX1R antag-2: 11.1; CHO parental Ca: -6.3

From PubChem BioAssay
